Consider 4 compounds from ChEMBL document CHEMBL3758165, “In vitro interactions between anidulafungin and nonsteroidal anti-inflammatory drugs on biofilms of Candida spp” (2016).

Common to all, as to type: functional
The subject of assay [1] is Meyerozyma guilliermondii. As to the kind of experiment: Antibiofilm activity against Candida guilliermondii a83 by two dimensional checkerboard dilution method in presence of aspirin. In a few lines:
(§1)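 Biofilms were grown on PVC disks from 2 ml of a 1·10^6 cfu/ml cell suspension. Adhesion ran 1.5 h at 37 °C with shaking at 100 rpm. Disks were PBS-washed, then matured 48 h at 37 °C in RPMI 1640 (MOPS, pH 7). Biofilms were washed again and given 24 h at 37 °C of anidulafungin/NSAID checkerboard combinations (NSAID final 0.1 µM–100 mM). Read-out was XTT-menadione (2 h, 37 °C, 490 nm). SMIC was defined as 50% reduction versus drug-free control, from which FICI was calculated. Triplicates were run on different days.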

Assay [2] deals with Nakaseomyces glabratus. As to the kind of experiment: Antibiofilm activity against Candida glabrata ATCC 15126 assessed as fractional inhibitory concentration by two dimensional checkerboard dilution method in presence of ibuprofen. The method in brief:
(§2)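 Preformed 48 h disk biofilms (RPMI 1640, MOPS pH 7, 37 °C), PBS-washed, exposed 24 h at 37 °C on rocker to two-dimensional checkerboard of anidulafungin plus NSAID in RPMI; NSAID final 0.1 µM to 100 mM. XTT reduction at 490 nm; SMIC = combination giving 50% metabolic reduction versus drug-free control; FIC index calculated; triplicate on different days.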

Assay [3] relates to Meyerozyma guilliermondii. As to the kind of experiment: Antibiofilm activity against Candida guilliermondii a83 assessed as fractional inhibitory concentration by two dimensional checkerboard dilution method in presence of diclofenac. In a few lines:
as §1

In assay [4] the test system is Meyerozyma guilliermondii. Kind of assay: Antibiofilm activity against Candida guilliermondii ATCC 6260 assessed as fractional inhibitory concentration by two dimensional checkerboard dilution method in presence of aspirin. In a few lines: as §2
For assay [5], the system named is Nakaseomyces glabratus. As to the kind of experiment: Antibiofilm activity against Candida glabrata ATCC 15126 by two dimensional checkerboard dilution method in presence of ibuprofen. The method in brief:
as §2

Assay [6] relates to Meyerozyma guilliermondii. Kind of assay: Antibiofilm activity against Candida guilliermondii a410 by two dimensional checkerboard dilution method in presence of aspirin. The method in brief: as §1
Assay [7] concerns Meyerozyma guilliermondii. As to the kind of experiment: Antibiofilm activity against Candida guilliermondii a410 assessed as fractional inhibitory concentration by two dimensional checkerboard dilution method in presence of diclofenac. In a few lines:
as §1

Assay [8] deals with Candida albicans. As to the kind of experiment: Antibiofilm activity against Candida albicans 17a18 assessed as fractional inhibitory concentration by two dimensional checkerboard dilution method in presence of ibuprofen. The method in brief: as §2
In assay [9] the test system is Candida albicans. As to the kind of experiment: Antibiofilm activity against Candida albicans ATCC 90028 after 48 hrs by XTT reduction assay relative to control. The arrangement: scale not given: the % may be the effect or the level left. In a few lines:
(§3)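 Biofilms grown on autoclaved PVC disks: 1·10^6 cfu ml-1 cells, adhesion 1.5 h at 37 °C shaking 100 rpm, PBS wash, then 48 h at 37 °C in RPMI 1640 (MOPS, pH 7). Metabolic activity read by XTT–menadione reduction, 2 h at 37 °C, supernatant formazan at 490 nm, relative to drug-free control; triplicate on different days.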
On the technique in general: Tetrazolium assays rely on reduction of a dye to a coloured formazan, in cell work by metabolically active cells.

The subject of assay [10] is Candida albicans. Kind of assay: Antibiofilm activity against Candida albicans ATCC 24433 by two dimensional checkerboard dilution method in presence of aspirin. In a few lines:
as §2

The subject of assay [11] is Candida albicans. Kind of assay: Antibiofilm activity against Candida albicans ATCC 10231 by two dimensional checkerboard dilution method in presence of ibuprofen. In a few lines: as §2
The subject of assay [12] is Candida albicans. Kind of assay: Antibiofilm activity against Candida albicans ATCC 10231 by two dimensional checkerboard dilution method in presence of diclofenac. The method in brief: as §2
The subject of assay [13] is Candida albicans. As to the kind of experiment: Antibiofilm activity against Candida albicans ATCC 10231 assessed as fractional inhibitory concentration by two dimensional checkerboard dilution method in presence of ibuprofen. The method in brief:
as §2

Assay [14] deals with Meyerozyma guilliermondii. As to the kind of experiment: Antibiofilm activity against Candida guilliermondii ATCC 6260 assessed as fractional inhibitory concentration by two dimensional checkerboard dilution method in presence of ibuprofen. The method in brief: as §2
Assay [15] deals with Meyerozyma guilliermondii. Kind of assay: Antibiofilm activity against Candida guilliermondii a83 by two dimensional checkerboard dilution method. The method in brief:
(§4)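 Biofilms grown on sterilized PVC disks: 1·10^6 cfu/ml Candida cells adhered for 1.5 h at 37 °C with shaking, washed with PBS, then matured 48 h at 37 °C in RPMI 1640 (MOPS, pH 7). Preformed biofilms were washed and exposed to drug, alone or in two-dimensional checkerboard combination, in RPMI 1640 for 24 h at 37 °C on a rocker.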

Assay [16] has as its system Candida albicans. Kind of assay: Antibiofilm activity against Candida albicans ATCC 24433 by two dimensional checkerboard dilution method in presence of ibuprofen. In a few lines:
as §2

In assay [17] the test system is Candida albicans. As to the kind of experiment: Antibiofilm activity against Candida albicans 17a18 after 48 hrs by XTT reduction assay relative to control. The arrangement: scale not given: the % may be the effect or the level left. The method in brief:
as §3

Assay [18] relates to Candida albicans. Kind of assay: Antibiofilm activity against Candida albicans ATCC 10231 assessed as fractional inhibitory concentration by two dimensional checkerboard dilution method in presence of diclofenac. In a few lines: as §2
The test system of assay [19] is Meyerozyma guilliermondii. Kind of assay: Antibiofilm activity against Candida guilliermondii ATCC 6260 by two dimensional checkerboard dilution method in presence of aspirin. In a few lines:
as §2

Assay [20] deals with Meyerozyma guilliermondii. As to the kind of experiment: Potentiation of anidulafungin-induced antibiofilm activity against Candida guilliermondii ATCC 6260 at 0.1 uM to 100 mM after 48 hrs by XTT reduction assay relative to control. The arrangement: scale not given: the % may be the effect or the level left. In a few lines:
as §4

For assay [21], the system named is Candida albicans. Kind of assay: Antibiofilm activity against Candida albicans ATCC 10231 assessed as fractional inhibitory concentration by two dimensional checkerboard dilution method in presence of anidulafungin. The method in brief: (§5)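 Biofilms grown on PVC disks: 1·10^6 cfu/ml in RPMI 1640 (MOPS, pH 7), 1.5 h adhesion at 37 °C with shaking, PBS wash, 48 h maturation at 37 °C. Preformed biofilms exposed 24 h at 37 °C to anidulafungin/NSAID checkerboard combinations in RPMI. XTT-menadione reduction read at 490 nm. SMIC = 50% metabolic reduction versus drug-free control. Triplicate runs on different days; FIC index calculated.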

Assay [22] has as its system Meyerozyma guilliermondii. As to the kind of experiment: Antibiofilm activity against Candida guilliermondii ATCC 6260 assessed as fractional inhibitory concentration by two dimensional checkerboard dilution method in presence of anidulafungin. The method in brief: as §5
Assay [23] deals with Candida albicans. As to the kind of experiment: Potentiation of anidulafungin-induced antibiofilm activity against Candida albicans ATCC 10231 assessed as anidulafungin-fractional inhibitory concentration index by two dimensional checkerboard dilution method. In a few lines:
as §5

Assay [24] has as its system Candida albicans. Kind of assay: Potentiation of anidulafungin-induced antibiofilm activity against Candida albicans ATCC 90028 assessed as anidulafungin-fractional inhibitory concentration index by two dimensional checkerboard dilution method. The method in brief: as §5
Assay [25] concerns Candida albicans. As to the kind of experiment: Antibiofilm activity against Candida albicans ATCC 90028 at 1 mM after 24 hrs by XTT reduction assay relative to control. The arrangement: scale not given: the % may be the effect or the level left. The method in brief:
as §4

The test system of assay [26] is Candida albicans. As to the kind of experiment: Antibiofilm activity against Candida albicans ATCC 10231 at 0.1 uM to 100 mM after 48 hrs by XTT reduction assay relative to control. The arrangement: scale not given: the % may be the effect or the level left. The method in brief:
as §4

The subject of assay [27] is Candida albicans. As to the kind of experiment: Potentiation of anidulafungin-induced antibiofilm activity against Candida albicans ATCC 24433 at 0.1 uM to 100 mM after 48 hrs by XTT reduction assay relative to control. The arrangement: scale not given: the % may be the effect or the level left. The method in brief:
as §4

Assay [28] relates to Meyerozyma guilliermondii. Kind of assay: Antibiofilm activity against Candida guilliermondii a410 by two dimensional checkerboard dilution method in presence of anidulafungin. In a few lines: as §4
Assay [29] deals with Candida albicans. As to the kind of experiment: Antibiofilm activity against Candida albicans 17a18 at 0.1 uM to 100 mM after 48 hrs by XTT reduction assay relative to control. The arrangement: scale not given: the % may be the effect or the level left. The method in brief: as §4
Assay [30] relates to Candida albicans. As to the kind of experiment: Antibiofilm activity against Candida albicans ATCC 24433 at 0.1 uM to 100 mM after 48 hrs by XTT reduction assay relative to control. The arrangement: scale not given: the % may be the effect or the level left. The method in brief:
as §4

Assay [31] has as its system Candida albicans. As to the kind of experiment: Antibiofilm activity against Candida albicans ATCC 10231 at 1 mM after 24 hrs by XTT reduction assay relative to control. The arrangement: scale not given: the % may be the effect or the level left. The method in brief:
as §4

SMILES strings stand for the structures.

On to `CCCCCOc1ccc(-c2ccc(-c3ccc(C(=O)N[C@@H]4C[C@@H](O)[C@@H](O)NC(=O)[C@@H]5[C@@H](O)[C@@H](C)CN5C(=O)[C@H]([C@@H](C)O)NC(=O)[C@H]([C@H](O)[C@@H](O)c5ccc(O)cc5)NC(=O)[C@@H]5C[C@@H](O)CN5C(=O)[C@H]([C@H](C)O)NC4=O)cc3)cc2)cc1`, for which the MIC in assay [1] turned out to be 0.1 µg/mL; in the assay with Nakaseomyces glabratus [5], 0.1 µg/mL; in assay [6] it was 0.1 µg/mL; in the assay on Candida albicans [10] it was 0.1 µg/mL; with Candida albicans [11], 0.4 µg/mL; with Candida albicans [12], 0.1 µg/mL. Moreover, the MIC is 2 µg/mL in [15], 0.4 µg/mL in the assay with Candida albicans [16] and 0.1 µg/mL in [19]. The Ratio with Nakaseomyces glabratus [2] is reported as 0.05; in [3], 0.1; in [4] it was 0.05; in assay [7], 0.05; in the assay with Candida albicans [8], 0.2; with Candida albicans [13], 0.2. The Ratio in [14] is reported as 0.2; in the assay on Candida albicans [18] it was 0.05. The Activity in the assay with Candida albicans [9] is reported as 16.09%; in the assay with Candida albicans [17], 29.31%.

As for `CC(=O)Oc1ccccc1C(=O)O` [ASPIRIN], the Activity in [20] worked out at 50.37%; in the assay on Candida albicans [25] it was 44.72%; in the assay on Candida albicans [26] it was 49.21%; with Candida albicans [27], 56.14%; with Candida albicans [29], 46.55%. Further, the values for the Ratio (with Candida albicans [21]; in assay [22]) were 0.05 and 0.1, respectively. The “fractional inhibitory concentration index (FICI)” value in the assay on Candida albicans [23] and with Candida albicans [24] was 0.1 each time. Also, the MIC is 100 µM in [28] and 200 µM in assay [15].

Consider `O=C([O-])Cc1ccccc1Nc1c(Cl)cccc1Cl.[Na+]` [DICLOFENAC SODIUM], for which the Activity in assay [20] is on record as 57.69%; in the assay with Candida albicans [26], 53.57%; in the assay with Candida albicans [30], 50.25%; in the assay on Candida albicans [27], 65.24%; in the assay with Candida albicans [29], 55.33%. Also, the figures for the Ratio (in the assay with Candida albicans [21]; in assay [22]) were 0.05 and 0.4, respectively. Also, the “fractional inhibitory concentration index (FICI)” value in the assay on Candida albicans [23] and in the assay with Candida albicans [24] was 0.1 throughout. Further, the MIC in assay [28] was found to be 40000 µM; in assay [15] it was 100000 µM.

Regarding `CC(C)Cc1ccc(C(C)C(=O)O)cc1` (stereo not drawn) [IBUPROFEN], the Activity in assay [20] came out at 53.32%; in the assay on Candida albicans [25] it was 25.62%; in the assay on Candida albicans [31], 16.26%; with Candida albicans [30], 22.45%; in the assay on Candida albicans [27] it was 60.14%; in the assay with Candida albicans [29] it was 24.51%. The figures for the Ratio (in the assay on Candida albicans [21]; in assay [22]) were 0.05 and 0.1, respectively. The “fractional inhibitory concentration index (FICI)” value in the assay with Candida albicans [23] was found to be 0.25; in the assay on Candida albicans [24], 0.3. In addition, the MIC in assay [28] worked out at 20 µM; in [15], 200 µM.
